Data set [1] relates to Human alphaherpesvirus 1. Description: Antiviral activity against HSV1 assessed as inhibition of viral infection. In kind it is functional, organism-based.
Data set [2] concerns Influenza A virus. The data set can be described thus: Antiviral activity against Influenza A virus H3N2 by cytopathy assay. The format is functional, organism-based.
Data set [3] concerns Human alphaherpesvirus 2. Description: Antiviral activity against HSV2 assessed as inhibition of viral infection. In kind it is functional, organism-based.
The nature of data set [4]: Selectivity index, ratio of CC50 for cytotoxicity to EC50 for HSV1. In kind it is toxicity. Particulars: read-out: Ratio CC50/EC50. In outline:
(§1)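 CC50 is the concentration at which 50% of cells die, and EC50 is the concentration inhibiting 50% of viral infection. SI is calculated as the CC50/EC50 ratio.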

Data set [5] has as its system Influenza A virus. The data set can be described thus: Antiviral activity against Influenza A virus H5N1 by cytopathy assay. In kind it is functional, organism-based.
In data set [6] the test system is SARS-CoV. The data set can be described thus: Antiviral activity against SARS coronavirus by visual/neutral red test. Particulars: Severe acute respiratory syndrome-related coronavirus. In kind it is functional, organism-based.
A short description of data set [7]: Selectivity index, ratio of CC50 for cytotoxicity to EC50 for SARS coronavirus. In kind it is toxicity. To be noted: read-out: Ratio CC50/EC50. The gist of the method: as §1
Data set [8] relates to Hepatitis C virus. The data set can be described thus: Antiviral activity against Hepatitis C virus assessed as inhibition of viral infection by RNA replicon assay. The format is functional, organism-based, Hepacivirus hominis. (In antiviral work, replicon cells carry a viral genome segment that copies itself.)
Data set [9] has as its system West Nile virus. Description: Antiviral activity against West Nile virus by visual/neutral red test. The format is functional, organism-based.
For data set [10], the system named is Influenza B virus. Description: Antiviral activity against Influenza B virus by cytopathy assay. In kind it is functional, organism-based.
Data set [11] concerns Hepatitis B virus. Description: Antiviral activity against Hepatitis B virus assessed as inhibition of viral infection by DNA virion assay. The format is functional, organism-based.
Data set [12] in a line: Selectivity index, ratio of CC50 for cytotoxicity to EC50 for HSV2. The format is toxicity. Particulars: read-out: Ratio CC50/EC50. The gist of the method: as §1
In data set [13] the test system is Influenza A virus. Description: Antiviral activity against Influenza A virus H1N1 by cytopathy assay. The format is functional, organism-based.
The test system of data set [14] is SARS-CoV. The data set can be described thus: Antiviral activity against SARS coronavirus by visual method. In kind it is functional, organism-based. Particulars: Severe acute respiratory syndrome-related coronavirus.
Data set [15] is described as follows: Selectivity index, ratio of CC50 for cytotoxicity to EC50 for Influenza A virus H3N2. The format is toxicity. Particulars: read-out: Ratio CC50/EC50. The gist of the method: as §1
A short description of data set [16]: Selectivity index, ratio of CC50 for cytotoxicity to EC50 for Influenza A virus H5N1. The format is toxicity. To be noted: read-out: Ratio CC50/EC50. In outline: as §1

This note sets out measurements from ChEMBL document CHEMBL3120115, “Synthesis and biological evaluation of 2-oxonicotinonitriles and 2-oxonicotinonitrile based nucleoside analogues” (Eur J Med Chem, 2014).

A value given as a limit tells only on which side of the number the result lay.

As a reminder, the EC50 is the concentration needed to bring the measured effect to its halfway point. As to `CC(=O)OC[C@H]1O[C@@H](n2c(-c3cccs3)cc(-c3cccs3)c(C#N)c2=O)[C@H](OC(C)=O)[C@@H](OC(C)=O)[C@H]1OC(C)=O`, the EC50 in [1] was greater than 60 µM; in [2] it was greater than 32 µM; in data set [3], greater than 60 µM; in [5] it was greater than 19 µM; in data set [6] it was 10 µM; in data set [8], greater than 100 µM. In addition, the 50% effective concentration (EC50) in data set [9] was greater than 3.6 µM; in data set [10], greater than 12 µM; in [11], greater than 100 µM; in [13], greater than 28 µM. Also, the values for the selectivity ratio in data set [4], in data set [7] and in [12] were less than 2.4, 1.9 and less than 2.4, respectively.

With `CC(=O)OC[C@H]1O[C@@H](n2c(-c3ccccn3)cc(-c3ccc(Cl)cc3)c(C#N)c2=O)[C@H](OC(C)=O)[C@@H](OC(C)=O)[C@@H]1OC(C)=O`, the EC50 is 8.3 µM in data set [14]; greater than 300 µM in [1]; 24 µM in data set [2]; greater than 300 µM in data set [3]; 3.2 µM in data set [5]; greater than 100 µM in data set [8]. For the same compound, the EC50 in data set [9] was greater than 5.1 µM; in data set [10], greater than 3.2 µM; in data set [11], greater than 100 µM. The selectivity ratio is 1 in data set [4]; greater than 4.2 in data set [15]; 1.3 in [16]; 4.3 in data set [7]; 1 in data set [12].
